PMC3696402 (Neuropharmacology, 2013)

Tests used:
C57Bl/6J male mice [1] = assay: Palatable meal eating; format: in vivo; conditions: for Eating (pellets consumed) as % of baseline levels: 24 mg/kg i.p. 15 min before 30-min access to Crunchies; for ED50 value (±95% CL), 50% attenuation of consumption: i.p. 15 min before 30-min access to Crunchies
Method in brief: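 Singly housed male C57Bl/6J mice (Harlan) with chow and water ad lib. In home cages, 10 sweet pellets (~190 mg, 3.5 kcal/g) were offered five days/week, with access tapered to 30 min/day. After ~2 weeks of stable intake, test compound was given i.p. (2 ml/kg, sterile saline) 15 min before access. Pellets eaten were counted. ED50 reported with 95% CL.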

5HT2A receptors [2] = target: T1, 5HT2A receptors (Homo sapiens, UniProt P28223); assay: Radioreceptor competition binding, [3H]-ketanserin, HEK membranes; conditions: read-out: 5HT2A Ki ± SEM; [3H]-ketanserin 2.0 nM, 1.0 h at 37°C
Method in brief: (§1)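 HEK-293 cells transiently transfected (Lipofectamine 2000, 24–48 h) with human receptor cDNA (5HT2C: unedited INI isoform). Membranes in 50 mM Tris, 10 mM MgCl2, 0.1 mM EDTA; 3–5 μg protein per well. Nonspecific binding defined with 10 μM mianserin. Separated by GF/B filtration with five 50 mM Tris-HCl washes, then scintillation counting. Triplicates, at least 3 experiments; IC50 converted to Ki by Cheng–Prusoff.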

5HT2C receptors [3] = target: T2, 5HT2C receptors (Homo sapiens, UniProt P28335); assay: PLC activation and [3H]-IP formation in HEK cells; format: cell-based; conditions: for EC50: read-out: 5HT2C EC50±SEM, [3H]-IP formation, 30 min incubation
T2 sequence (P28335 33-458): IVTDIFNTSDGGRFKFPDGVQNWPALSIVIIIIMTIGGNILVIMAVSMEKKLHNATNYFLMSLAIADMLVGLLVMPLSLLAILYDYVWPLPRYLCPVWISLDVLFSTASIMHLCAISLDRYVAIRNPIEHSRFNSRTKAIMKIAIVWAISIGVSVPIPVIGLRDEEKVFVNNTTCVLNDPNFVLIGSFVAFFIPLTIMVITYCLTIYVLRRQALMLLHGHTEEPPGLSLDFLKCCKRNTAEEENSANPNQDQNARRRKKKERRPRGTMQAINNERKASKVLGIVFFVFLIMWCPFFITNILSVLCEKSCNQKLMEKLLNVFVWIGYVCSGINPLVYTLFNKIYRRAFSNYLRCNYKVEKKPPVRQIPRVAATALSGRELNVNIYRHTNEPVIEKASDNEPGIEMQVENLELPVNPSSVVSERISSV

[4] = target: adenosine, adrenergic, benzodiazepine, cholinergic, dopamine, GABAA, histamine H2, H3, H4, NMDA/PCP, opiate, and serotonin 5-HT1A, 5-HT1B, receptors; assay: Preliminary off-target binding studies; conditions: read-out: Ki (off-target receptors), comparatively low (Ki > 0.5 μM) or very low (Ki > 1 μM) affinity, initial results, PDSP 2012
C57Bl/6J male mice [5] = assay: DOI-elicited head-twitch response; format: in vivo; conditions: for DOI-elicited HTR (responses) after pretreatment: 30 mg/kg i.p. pretreatment before 1 mg/kg (−)-DOI; for DOI-elicited HTRs after oral administration: 30 mg/kg oral (gavage) 20 min before (−)-DOI 1.0 mg/kg; for ED50 value (±95% CL), 50% attenuation of the DOI-elicited response: i.p. pretreatment before 1 mg/kg (−)-DOI; for Number of head-twitches: 10-min session
Method in brief: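 Male C57Bl/6J mice (Jackson, pair-housed, ~8 weeks old on arrival, ≥1 week acclimation), tested mid-light phase after 30 min room habituation. Test compound or saline (sterile saline, 0.01 ml/g) given i.p. 10 min, or orally by gavage 20 min, before (−)-DOI (0.1–1.0 mg/kg) or saline. Ten min after DOI, head twitches counted over 10 min by a blind observer. ED50 reported with 95% CL.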

5HT2C receptors [6] = target: T2, 5HT2C receptors; assay: Radioreceptor competition binding, [3H]-mesulergine, HEK membranes; conditions: read-out: 5HT2C Ki ± SEM; [3H]-mesulergine 1.4 nM, 1.0 h at 37°C
Method in brief: as §1

5HT2B receptors [7] = target: T3, 5HT2B receptors (Homo sapiens, UniProt P41595); assay: Radioreceptor competition binding, [3H]-mesulergine, HEK membranes; conditions: read-out: 5HT2B Ki ± SEM; [3H]-mesulergine 1.95 nM, 1.0 h at 37°C
Method in brief: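 Membranes came from HEK-293 cells transfected with 24 μg human 5HT2B cDNA (Lipofectamine 2000, 24–48 h) and collected in 50 mM Tris, 10 mM MgCl2, 0.1 mM EDTA. […] Nonspecific binding: 10 μM mianserin. Filtered on GF/B, washed five times with Tris-HCl, scintillation counted. Triplicates, ≥3 experiments.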

C57Bl/6J male mice [8] = assay: Locomotor activity; format: in vivo
5HT2B receptors [9] = target: T3, 5HT2B receptors; assay: PLC activation and [3H]-IP formation in HEK cells; format: cell-based; conditions: at 10 μM
5HT2A receptors [10] = target: T1, 5HT2A receptors; assay: PLC activation and [3H]-IP formation in HEK cells; format: cell-based; conditions: for 5HT2A Function (activation of PLC/IP formation): at 10 μM
histamine H1 GPCRs = conditions: previous studies; ref Bucholtz et al., 2009; cited from earlier work
[11] = 3 mg/kg i.p. with DOI (1 mg/kg)
[12] = 10 mg/kg i.p. with DOI (1 mg/kg)
[13] = 10 mg/kg i.p. with saline (no DOI)
[14] = 30 mg/kg i.p. with DOI (1 mg/kg)
[15] = 30 mg/kg i.p. with saline (no DOI)
[16] = 30 mg/kg oral pretreatment before 1.0 mg/kg DOI

T1 sequence (P28223 whole entry, canonical isoform): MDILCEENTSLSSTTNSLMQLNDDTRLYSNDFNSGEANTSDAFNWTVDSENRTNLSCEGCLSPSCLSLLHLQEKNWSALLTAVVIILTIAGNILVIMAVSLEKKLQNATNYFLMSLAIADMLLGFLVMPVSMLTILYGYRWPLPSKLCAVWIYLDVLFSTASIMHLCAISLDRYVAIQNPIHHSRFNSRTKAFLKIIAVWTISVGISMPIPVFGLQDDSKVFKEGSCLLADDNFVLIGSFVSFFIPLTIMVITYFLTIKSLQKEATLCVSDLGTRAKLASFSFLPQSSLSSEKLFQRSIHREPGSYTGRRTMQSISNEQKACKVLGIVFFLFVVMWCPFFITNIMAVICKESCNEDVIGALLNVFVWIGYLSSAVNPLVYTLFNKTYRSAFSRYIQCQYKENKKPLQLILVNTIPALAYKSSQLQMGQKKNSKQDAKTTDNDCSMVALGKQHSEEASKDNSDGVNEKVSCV
T3 sequence (P41595 whole entry): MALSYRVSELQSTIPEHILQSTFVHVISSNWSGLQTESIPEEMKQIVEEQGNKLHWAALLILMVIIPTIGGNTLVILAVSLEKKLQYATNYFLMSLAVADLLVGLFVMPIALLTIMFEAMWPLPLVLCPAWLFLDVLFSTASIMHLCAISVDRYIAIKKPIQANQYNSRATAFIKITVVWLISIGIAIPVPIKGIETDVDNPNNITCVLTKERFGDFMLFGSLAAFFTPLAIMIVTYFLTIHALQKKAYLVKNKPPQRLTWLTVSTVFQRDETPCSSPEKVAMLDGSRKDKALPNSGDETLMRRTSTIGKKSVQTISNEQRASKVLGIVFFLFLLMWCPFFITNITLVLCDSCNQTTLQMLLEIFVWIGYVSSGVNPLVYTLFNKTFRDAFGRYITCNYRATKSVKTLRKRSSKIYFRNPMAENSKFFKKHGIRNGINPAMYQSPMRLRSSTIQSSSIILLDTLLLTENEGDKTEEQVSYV

Structure (SMILES) | Eating (pellets consumed) as % of baseline levels (C57Bl/6J male mice [1]) | ED50 value (±95% CL), 50% attenuation of consumption (C57Bl/6J male mice [1]) | Ki (5HT2A receptors [2]) | Function at the 5HT2C receptor (efficacy compared to 5HT) (5HT2C receptors [3]) | EC50 (5HT2C receptors [3]) | Ki [4] | DOI-elicited HTR (responses) after pretreatment (C57Bl/6J male mice [5]) | DOI-elicited HTRs after oral administration (C57Bl/6J male mice [5]) | ED50 value (±95% CL), 50% attenuation of the DOI-elicited response (C57Bl/6J male mice [5]) | Ki (5HT2C receptors [6]) | Ki (5HT2B receptors [7]) | Distance travelled (mean ± s.e.m.) (C57Bl/6J male mice [8]; [11]) | Distance travelled (mean ± s.e.m.) (C57Bl/6J male mice [8]; [12]) | Distance travelled (mean ± s.e.m.) (C57Bl/6J male mice [8]; [13]) | Distance travelled (mean ± s.e.m.) (C57Bl/6J male mice [8]; [14]) | Distance travelled (mean ± s.e.m.) (C57Bl/6J male mice [8]; [15]) | Distance travelled (mean ± s.e.m.) (C57Bl/6J male mice [8]; [16]) | 5HT2B Function (activation of PLC/IP formation) (5HT2B receptors [9]) | 5HT2A Function (activation of PLC/IP formation) (5HT2A receptors [10]) | Affinity at histamine H1 GPCRs (histamine H1 GPCRs) | further results
CN(C)[C@H]1Cc2ccccc2[C@H](c2ccc(Cl)cc2)C1 (stereo in doubt) [(+)-p-Cl-PAT, (+)-(2R, 4S)-trans-4-(4′-chlorophenyl)-N,N-dimethyl-2-aminotetralin] | 15.9% | 14.8 (11.8–18.7) mg/kg | 42 ± 6 nM | partial agonists | 140 ± 20 nM | > 500 nM | 3.3 | 8.5 | 8.2 (5.4–12.4) mg/kg | 45 ± 7 nM | 80 ± 10 nM | 3523 ± 518 cm | 2557 ± 99 cm | 2142 ± 124 cm | 1329 ± 434 cm | 870 ± 502 cm | 1586 ± 398 cm | No Activation ^1 | No Activation | – | Potency at 5HT2C relative to (−)-p-Cl-PAT (5HT2C receptors [3]; ratio of EC50 values): about 12 times; Distance travelled (mean ± s.e.m.) (C57Bl/6J male mice [8]; 3 mg/kg i.p. with saline (no DOI)): 2216 ± 98 cm; pA2 (competitive antagonism of 5HT activation of 5HT2A-mediated [3H]-IP formation) (5HT2A receptors [10]; Schild analysis versus 5HT): 6.21 ± 0.55
CN(C)[C@@H]1Cc2ccccc2[C@@H](c2ccccc2)C1 (relative stereo) [(−)-trans-PAT, (−)-(2S, 4R)-trans-4-phenyl-N,N-dimethyl-2-aminotetralin, reference compound] | – | – | – | – | – | – | – | – | – | – | – | – | – | – | – | – | – | – | – | high affinity | –
CN(C)[C@H]1Cc2ccccc2[C@H](c2ccc(Cl)cc2)C1 (stereo in doubt) [(±) p-Cl-PAT, racemic trans-4-(4′-chlorophenyl)-N,N-dimethyl-2-aminotetralin] | – | – | – | – | – | – | – | 13.25 | – | – | – | – | – | – | – | – | 1662 ± 468 cm | – | – | high affinity | –
COc1cc(CC(C)N)c(OC)cc1I.Cl (single isomer, unassigned; (-)) [(−)-DOI, (−)-2,5-dimethoxy-4-iodoamphetamine hydrochloride, reference compound] | – | – | – | – | – | – | – | – | – | – | – | – | – | – | – | – | – | – | – | – | Number of head-twitches (C57Bl/6J male mice [5]; 0.1 mg/kg (−)-DOI preceded by a saline injection): 6; Number of head-twitches (C57Bl/6J male mice [5]; 0.3 mg/kg (−)-DOI preceded by a saline injection): 22; Number of head-twitches (C57Bl/6J male mice [5]; 1.0 mg/kg (−)-DOI preceded by a saline injection): 45; Number of HTRs (C57Bl/6J male mice [5]; (−)-DOI 1.0 mg/kg following oral saline administration): 37.5; Distance travelled (mean ± s.e.m.) (C57Bl/6J male mice [8]; saline pretreatment, (−)-DOI 0.1 mg/kg): 2829 ± 481 cm; Distance travelled (mean ± s.e.m.) (C57Bl/6J male mice [8]; saline pretreatment, (−)-DOI 0.3 mg/kg): 2804 ± 353 cm; Distance travelled (mean ± s.e.m.) (C57Bl/6J male mice [8]; saline pretreatment, (−)-DOI 1.0 mg/kg): 3626 ± 392 cm
CN(C)[C@@H]1Cc2ccccc2[C@@H](c2ccc(Cl)cc2)C1 (stereo in doubt) [(−)-p-Cl-PAT, (−)-(2S, 4R)-trans-4-(4′-chlorophenyl)-N,N-dimethyl-2-aminotetralin] | 36.4% | 21.3 (18.5–24.4) mg/kg | 240 ± 32 nM | partial agonists | 1650 ± 149 nM | > 500 nM | 13 | 18.25 | 20.1 (14.0–28.8) mg/kg | 130 ± 16 nM | 300 ± 30 nM | 3386 ± 150 cm | 3064 ± 309 cm | 3097 ± 937 cm | 1889 ± 191 cm | 1994 ± 165 cm | 1944 ± 654 cm | No Activation ^1 | No Activation ^1 | – | –
